Measured values taken from ChEMBL document CHEMBL1811799, “Jatrophane diterpenes from Euphorbia esula as antiproliferative agents and potent chemosensitizers to overcome multidrug resistance” (J Nat Prod, 2011).

What was measured:
[1] = system: MCF7; experiment: Antiproliferative activity against human MCF7 cells assessed as growth inhibition at 10 ug/mL after 72 hrs by MTT assay; type: functional; settings: MCF7, 72 h, read-out: GI
In short: (§1)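 MTT assay on human HeLa, Ishikawa and MCF7 cells seeded at 5000/well and left to attach overnight. Medium was then replaced with medium containing test substances (DMSO stocks, final DMSO up to 0.3%). After 72 h, MTT was added for 4 h, formazan was dissolved in DMSO and absorbance read at 545 nm. Untreated cells served as negative control and cisplatin as positive control. Two plates were run, each with at least five parallel wells.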

[2] = system: Ishikawa; experiment: Antiproliferative activity against human Ishikawa cells assessed as growth inhibition at 30 ug/mL after 72 hrs by MTT assay; type: functional; settings: read-out: GI; in short: as §1
[3] = system: MCF7; experiment: Antiproliferative activity against human MCF7 cells assessed as growth inhibition at 30 ug/mL after 72 hrs by MTT assay; type: functional; settings: MCF7, 72 h, read-out: GI; in short: as §1
[4] = system: HeLa; experiment: Antiproliferative activity against human HeLa cells assessed as growth inhibition at 30 ug/mL after 72 hrs by MTT assay; type: functional; settings: read-out: GI; in short: as §1
[5] = system: Ishikawa; experiment: Antiproliferative activity against human Ishikawa cells assessed as growth inhibition at 10 ug/mL after 72 hrs by MTT assay; type: functional; settings: read-out: GI; in short: as §1
[6] = target: T1, ATP-dependent translocase ABCB1 (Homo sapiens, UniProt P08183); experiment: Inhibition of MDR1-mediated rhodamine 123 uptake expressed in mouse L5178Y cells transfected with pHa MDR1/A assessed as fluorescence activity ratio at 40 ug/mL by flow cytometry relative to untreated control; type: cell-based
In short: (§2)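 Mouse L5178 lymphoma cells transfected with pHa MDR1/A retrovirus were kept under 60 ng/mL colchicine, alongside L5178Y parent cells, in McCoy's 5A medium with 10% horse serum. Cells at 2×10^6/mL in serum-free medium were preincubated with compound (4.0 or 40.0 μg/mL, in DMSO) for 10 min at room temperature. Rhodamine 123 was then added (5.2 μM final) for 20 min at 37 °C, and cells were washed and measured by flow cytometry. R compares treated versus untreated MDR cells relative to parental cells. Verapamil served as positive control.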

[7] = system: HeLa; experiment: Antiproliferative activity against human HeLa cells assessed as growth inhibition at 10 ug/mL after 72 hrs by MTT assay; type: functional; settings: read-out: GI; in short: as §1
[8] = target: T1, ATP-dependent translocase ABCB1; experiment: Inhibition of MDR1-mediated rhodamine 123 uptake expressed in mouse L5178Y cells transfected with pHa MDR1/A assessed as fluorescence activity ratio at 4 ug/mL by flow cytometry relative to untreated control; type: cell-based; in short: as §2

T1 sequence (P08183 whole entry): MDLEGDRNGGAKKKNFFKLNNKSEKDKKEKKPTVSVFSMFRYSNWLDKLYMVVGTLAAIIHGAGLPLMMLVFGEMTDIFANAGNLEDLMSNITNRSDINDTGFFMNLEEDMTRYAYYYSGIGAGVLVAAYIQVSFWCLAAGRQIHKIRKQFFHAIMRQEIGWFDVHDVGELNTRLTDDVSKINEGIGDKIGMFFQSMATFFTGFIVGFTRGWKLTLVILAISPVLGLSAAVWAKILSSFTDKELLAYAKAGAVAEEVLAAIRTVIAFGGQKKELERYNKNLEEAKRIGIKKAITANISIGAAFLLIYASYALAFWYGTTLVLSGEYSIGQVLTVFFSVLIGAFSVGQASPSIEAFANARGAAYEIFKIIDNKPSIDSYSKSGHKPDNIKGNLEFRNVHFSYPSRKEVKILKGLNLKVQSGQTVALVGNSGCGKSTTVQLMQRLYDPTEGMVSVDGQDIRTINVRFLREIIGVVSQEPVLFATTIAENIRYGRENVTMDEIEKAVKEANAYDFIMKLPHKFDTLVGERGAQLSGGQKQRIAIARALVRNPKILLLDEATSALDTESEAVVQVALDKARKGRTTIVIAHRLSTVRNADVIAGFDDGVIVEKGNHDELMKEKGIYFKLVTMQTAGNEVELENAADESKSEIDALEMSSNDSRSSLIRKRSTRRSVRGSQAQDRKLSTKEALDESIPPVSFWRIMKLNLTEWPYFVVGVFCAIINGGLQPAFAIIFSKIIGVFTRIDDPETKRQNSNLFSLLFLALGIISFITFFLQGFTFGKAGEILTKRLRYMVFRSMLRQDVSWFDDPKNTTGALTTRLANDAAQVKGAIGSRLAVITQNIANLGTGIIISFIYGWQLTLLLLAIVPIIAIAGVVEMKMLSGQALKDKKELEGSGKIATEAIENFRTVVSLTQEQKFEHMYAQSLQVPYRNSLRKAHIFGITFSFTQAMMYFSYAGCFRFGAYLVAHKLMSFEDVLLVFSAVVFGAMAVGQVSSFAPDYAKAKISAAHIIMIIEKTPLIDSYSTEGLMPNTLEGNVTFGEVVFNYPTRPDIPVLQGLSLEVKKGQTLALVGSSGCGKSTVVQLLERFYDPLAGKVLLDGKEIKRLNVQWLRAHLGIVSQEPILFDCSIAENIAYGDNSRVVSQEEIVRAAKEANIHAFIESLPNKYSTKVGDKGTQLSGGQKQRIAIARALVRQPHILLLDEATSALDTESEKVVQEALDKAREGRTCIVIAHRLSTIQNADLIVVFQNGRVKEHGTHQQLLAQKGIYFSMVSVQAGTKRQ

Ratio [6]	Ratio [8]	Compound	inhibition of growth at 10 µg/mL [1]	inhibition of growth at 30 µg/mL [2]	inhibition of growth at 30 µg/mL [3]	inhibition of growth at 30 µg/mL [4]	inhibition of growth at 10 µg/mL [5]	inhibition of growth at 10 µg/mL [7]
15.2	4.6	C=C1[C@H](OC(C)=O)C[C@@H](OC(C)=O)C(C)(C)/C=C/[C@@H](C)C(=O)[C@@]2(OC(C)=O)C[C@@](C)(OC(C)=O)[C@H](OC(C)=O)[C@@H]2[C@H]1OC(C)=O [ESULATIN D]	9.5%	29.9%	13.5%	26.7%	29.4%	11.4%
36.4	23.8	C=C1[C@H](OC(=O)C(C)C)C[C@@H](OC(=O)c2cccnc2)C(C)(C)/C=C/[C@@H](C)C(=O)[C@@]2(OC(C)=O)C[C@@](C)(OC(C)=O)[C@H](OC(C)=O)[C@@H]2[C@H]1OC(C)=O	3.6%	26.6%	16.7%	1.1%	17.5%	6.4%
12.3	1.9	C=C1[C@H](OC(C)=O)C[C@@H](OC(=O)c2cccnc2)[C@](C)(OC(C)=O)C/C=C/[C@@H](C)C(=O)[C@@]2(OC(C)=O)C[C@@](C)(OC(=O)c3cccnc3)[C@H](OC(C)=O)[C@@H]2[C@H]1OC(C)=O [EUPHOSALICIN]	6.3%	7.6%	20%	18.1%	0.9%	14.5%
19.8	7.2	C=C1[C@H](OC(C)=O)C[C@@H](OC(=O)c2cccnc2)C(C)(C)/C=C/[C@@H](C)C(=O)[C@@]2(OC(C)=O)C[C@@](C)(OC(=O)c3cccnc3)[C@H](OC(C)=O)[C@@H]2[C@H]1OC(C)=O [ESULATIN K]	1.3%	0.1%	21.3%	0.6%	7.5%	0.5%
2.3	1.7	C=C1[C@H](OC(C)=O)C[C@@H](OC(=O)c2cccnc2)C(C)(C)/C=C/[C@@H](C)C(=O)[C@@]2(OC(C)=O)C[C@@](C)(OC(C)=O)[C@H](OC(C)=O)[C@@H]2[C@H]1OC(C)=O	20.3%	13.9%	36.3%	17.9%	8.1%	13.9%

Second part, the molecule before the results:

Compound	Ratio [6]	Ratio [8]	inhibition of growth at 10 µg/mL [1]	inhibition of growth at 30 µg/mL [2]	inhibition of growth at 30 µg/mL [3]	inhibition of growth at 30 µg/mL [4]	inhibition of growth at 10 µg/mL [5]	inhibition of growth at 10 µg/mL [7]
C=C1[C@H](OC(C)=O)CC(=O)C(C)(C)/C=C/[C@@H](C)C(=O)[C@@]2(OC(C)=O)C[C@@](C)(OC(=O)c3ccccc3)[C@H](OC(C)=O)[C@@H]2[C@H]1OC(C)=O [ESULATIN I]	19.9	3.9	12.7%	29.4%	60.1%	23.8%	8%	15.4%
CC(=O)O[C@H]1[C@H]2OC(=O)CC[C@](O)([C@@H]1OC(=O)C(C)C)[C@H](OC(C)=O)[C@H]1[C@@H](OC(C)=O)[C@](C)(OC(C)=O)C[C@]1(OC(C)=O)C(=O)[C@H](C)[C@H]1O[C@@H]1C2(C)C	17.5	5.9	24.8%	33%	29.2%	20.8%	31.5%	5.3%
C=C1/C=C\C(=O)C(C)(C)/C=C/[C@@H](C)C(=O)[C@@]2(OC(C)=O)C[C@@](C)(OC(C)=O)[C@H](OC(C)=O)[C@@H]2[C@H]1OC(C)=O [ESULATIN E]			30.4%	54.1%	61.4%	58.1%	35.6%	19.5%
C=C1[C@H](OC(=O)C(C)C)[C@@H](OC(C)=O)[C@@H](OC(C)=O)C(C)(C)[C@@H]2O[C@](O)([C@H](C)[C@@H]2OC(C)=O)[C@@]2(OC(C)=O)C[C@@](C)(OC(C)=O)[C@H](OC(C)=O)[C@@H]2[C@H]1OC(C)=O	1	1.4	9.8%	17.7%	11.4%	17.8%	12%	10.6%
C=C1[C@H](OC(=O)C(C)C)CC(=O)C(C)(C)/C=C/[C@@H](C)C(=O)[C@@]2(OC(C)=O)C[C@H](C)[C@H](OC(C)=O)[C@@H]2[C@H]1OC(C)=O	52.5	24.9	46.8%	98.4%	81.4%	64.5%	18.4%	19.1%
C=C1[C@H](OC(=O)C(C)C)[C@@H](OC(C)=O)[C@@H](OC(C)=O)C(C)(C)/C=C/[C@@H](C)C(=O)[C@@]2(OC(C)=O)C[C@@](C)(OC(C)=O)[C@H](OC(C)=O)[C@@H]2[C@H]1OC(C)=O	14.8	5.5	8.7%	17.1%	23.3%	10.9%	21.4%	2.9%
C=C1[C@H](OC(=O)C(C)C)C[C@@H](OC(=O)c2cccnc2)C(C)(C)/C=C/[C@@H](C)C(=O)[C@@]2(OC(C)=O)C[C@H](C)[C@H](OC(C)=O)[C@@H]2[C@H]1OC(C)=O	119.9	16.6	18.5%	16.4%	14.4%	4.5%	5.9%	18.3%
C=C1[C@H](OC(C)=O)CC(=O)C(C)(C)/C=C/[C@@H](C)C(=O)[C@@]2(OC(C)=O)C[C@@](C)(OC(C)=O)[C@H](OC(C)=O)[C@@H]2[C@H]1OC(C)=O [ESULATIN B]	7.8	2.6	29.9%	35%	43.3%	36.3%	11.6%	17.3%
